From ChEMBL document CHEMBL1152862, “Tetrahydrobenzo- and benzofurobenzopyrones as a new class of potential photoreagents toward DNA” (2009) come the findings set out here.

The test system of test [1] is Bacillus subtilis. The test is described as follows: Antimicrobial activity against Bacillus subtilis incubated in dark for 3 hrs by disk diffusion method. The class given is functional. The essentials:
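Nutrient agar (0.3% beef extract, 0.5% peptone, 0.1% dipotassium hydrogen phosphate, 1.5% agar) seeded with B. subtilis broth culture. Duplicate control plate kept unirradiated at 37 °C overnight in the incubator. Read-out is the size of the inhibition zones.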

Test [2] has as its system Bacillus subtilis. The test is described as follows: Phototoxicity against Bacillus subtilis after 3 hrs irradiated with UV light by disk diffusion method. The class given is functional. The essentials: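 B. subtilis broth culture on nutrient agar (0.3% beef extract, 0.5% peptone, 0.1% K2HPO4, 1.5% agar). Plates held in the dark at 37 °C for 3 h so compounds diffuse through the agar. Uncovered dishes then exposed to 365 nm UV for 20 min and reincubated in the dark at 37 °C overnight. Photosensitizing activity read as inhibition zones.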
For orientation: A growth-free zone around the sample is the usual read-out of agar diffusion tests.

In the next test the test system is Nucleic Acid. The test is described as follows: Binding affinity to DNA. The class given is nucleic-acid assay.

Calls of active or inactive are those of the source. The rule behind the calls is not given here.

For the compound `O=c1cc(-c2ccccc2)c2ccc3oc4ccccc4c3c2o1`, the figures for the “inhibition zone (IZ)” value in the test with Bacillus subtilis [1] and in the test with Bacillus subtilis [2] were 13 mm and 14 mm, respectively. In addition, the result with Nucleic Acid was Active.
Turning to `COc1c2occc2cc2ccc(=O)oc12` [METHOXSALEN], the “inhibition zone (IZ)” value with Bacillus subtilis [2] was 12 mm.
For `O=c1cc(-c2ccccc2)c2cc3c(cc2o1)oc1ccccc13`, the “inhibition zone (IZ)” value in the test on Bacillus subtilis [1] stood at 10 mm; in the test on Bacillus subtilis [2], 13 mm. Besides, in the test on Nucleic Acid, the result was Active.
As to `O=c1cc(-c2ccccc2)c2cc3c4c(oc3cc2o1)CCCC4`, the “inhibition zone (IZ)” value in the test with Bacillus subtilis [1] was 9 mm; in the test on Bacillus subtilis [2], 7 mm.
Regarding `Cc1cc(=O)oc2cc3c(cc12)oc1ccccc13`, the “inhibition zone (IZ)” value in the test with Bacillus subtilis [1] is reported as 12 mm; in the test on Bacillus subtilis [2], 16 mm. In addition, in the test with Nucleic Acid, the result was Active.
As to `Cc1cc(=O)oc2ccc3oc4ccccc4c3c12`, the “inhibition zone (IZ)” value in the test with Bacillus subtilis [1] was determined as 11 mm; in the test on Bacillus subtilis [2], 14 mm. The result in the test with Nucleic Acid was Active.
Consider `O=c1cc(-c2ccccc2)c2ccc3oc4c(c3c2o1)CCCC4`, for which the “inhibition zone (IZ)” value with Bacillus subtilis [2] is 5 mm.
